High-throughput results: PubChem, Broad Institute
Rows were chosen to be rich in hits. Some 1.9% of all compounds tested hit in one or more screens of this group.
XiGFP reactiv – reactivates the inactive X chromosome in mouse fibroblasts; actives 0.055% (n = 360,000); XiGFP mouse fibroblasts, % GFP-positive cells imaging, 3 d; cells co-treated with 5-aza-dC sensitizer; scaled so ellipticine positive control = 100%; activation, % at 7.58 µM;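 active = mean normalized replicate activation at least 10% and every replicate at or above 10%; inconclusive = only one of the two criteria met; inactive = mean below 10% and not all replicates reach 10%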;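 also: 0% = median of on-plate neutral control wells and 100% = ellipticine 6 µM median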
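material = 68-5-11 XiGFP fibroblast line | medium = DMEM plus 5-aza-dC sensitizer | schedule = 3 days compound exposure | benchmarks = positive control ellipticine, 6 µM final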
PGC1a acetyl inh – PGC1a acetylation modulation, inhibitor mode; U2OS PGC1a acetylation, AlphaScreen anti-acetyl-lysine; with virally co-expressed GCN5 acetyltransferase; inhibition, % at 15.6 µM; actives 0.17% (n = 350,000);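 active = every replicate shows inhibition of at least 40%; inconclusive = mean inhibition at least 40% but some replicate below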;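 also: 0% = neutral control wells and 100% = positive control wells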
F508del corr – correctors of CFTR F508del function in bronchial epithelial cells. actives 0.36% (n = 350,000). activity (quench increase), % at 7.58 µM. AID 720511. CFBE cells, YFP halide quenching; stimulated with forskolin plus potentiator P3; % fluorescence drop versus neutral controls;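 active = mean added fluorescence quench of at least 8% versus neutral control, with both replicates also reaching 8%; inconclusive = only one of the mean or replicate conditions met; inactive = mean below 8% and not both replicates reaching 8%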;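 also: cells transiently co-express mutant CFTR-F508del with the halide-sensitive YFP; corrector assay measuring rescue of mutant channel to the surface after 24 h compound exposure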
FN deposition inh – fibronectin deposition inhibition; AH1F fibroblasts, Alexa488-fibronectin deposition fluorescence, overnight; inhibition, % at 12.6 µM; actives 0.086% (n = 350,000);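 active = mean inhibition across replicates of 30% or more, regardless of how many single replicates reach that level; inconclusive = mean under 30% yet at least half of replicates reach 30%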;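 also: positive control wells lacked labelled fibronectin entirely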
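Material – AH1F fibroblast monolayer, labelled fibronectin deposition · Reagent – labelled fibronectin 24 nM · Timing – 1 h adhesion, overnight exposure · Measured by – fluorescence at 485 nm excitation, 525 nm emission · Read-out – inhibition of fibronectin deposition signal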
Cneo AK release – causes C. neoformans cell lysis; actives 0.2% (n = 360,000); lysis activity, % at 15 µM; adenylate kinase release luminescence, 4 h; normalised: neutral wells 0, clomiphene wells 100;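 active = mean lysis activity across replicates of at least 80%, whatever share of replicates individually reach that level; inactive = mean lysis activity below 80%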
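Material: C. neoformans cells; Schedule: 4 h static compound exposure, 37 °C, read 1 h post-reagent; Measured by: adenylate kinase release luminescence; Read-out: signal increase indicating cell lysis; Controls: Clomiphene as positive lysis control.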
DENV2 CPE – inhibitors of DENV2 cytopathic effect; DENV2-infected cells, cytopathic effect rescue, plate reader; CPE inhibition, % at 9.99 µM; actives 1.7% (n = 350,000); in the data active = CPE inhibition above about 20%, passing the limit was not always enough; inconclusive = no clear call, values can overlap the other calls; tested in BHK-21 cells;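 also: 0% = median of neutral control wells and 100% = median of positive control wells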
* = called active by the depositor; ? = inconclusive; nt = no result given.

SMILES | XiGFP reactiv | PGC1a acetyl inh | F508del corr | FN deposition inh | Cneo AK release | DENV2 CPE
C[C@@H]1CN([C@@H](C)CO)C(=O)c2cccc(NC(=O)Nc3ccc(C(F)(F)F)cc3)c2O[C@H]1CN(C)Cc1ccc(C(=O)O)cc1 | 0.2 | 0.9 | -4.3 | nt | nt | nt
CCOC(=O)CNC(=O)N(C)[C@H]1C[C@H]2c3[nH]c4ccccc4c3CCN2C(=O)[C@H]1[C@H](C)O | nt | -10.6 | 0.2 | 2.0 | 1.4 | 23.5*
CC(C)CC#Cc1ccc2c(c1)O[C@@H](CN(C)Cc1ccc(F)cc1)[C@@H](C)CN([C@H](C)CO)S2(=O)=O | -2.1 | -20.0 | 4.3 | nt | 14.2 | 45.4*
CC[N+]1(C)CCC(=C2c3ccccc3CC(=O)c3sccc32)CC1 (configuration not stated) | nt | 10.3 | nt | -2.9 | -1.9 | nt
CC(=O)NC[C@@H]1[C@@H](c2ccc(-c3ccccc3F)cc2)[C@H](CO)N1C(C)=O | 0.0 | 4.0 | -2.5 | -5.7 | -1.9 | -9.7
O=C(COc1ccc2ccc(=O)oc2c1)NC1CCS(=O)(=O)C1 (configuration not stated) | 0.0 | 7.7 | -0.1 | nt | -3.4 | 0.5
O=C1N[C@H](Cc2ccccc2)COCc2cnnn2CC[C@@H]1Cc1cccc(F)c1 | 0.1 | nt | nt | -6.5 | nt | nt
CN(C)c1ccc(C#Cc2ccc3cc(CCCO)oc(=O)c3c2)cc1 | 0.1 | -8.8 | 0.6 | -3.5 | -1.3 | 77.6*
COc1cc(C)ccc1OCc1cc(C(=O)NCCN2CCCC(O)C2)no1 (configuration not stated) | 0.0 | -5.4 | -1.5 | nt | -0.2 | 62.5*
O=C(NCC1CC1)C1(S(=O)(=O)c2ccccc2)CC=CC1 | 0.0 | 8.1 | 0.5 | 2.5 | -0.7 | 21.5*
CC(=O)c1ccc(NC(=O)CN2c3cccc4cccc(c34)S2(=O)=O)cc1 | 0.3 | -6.6 | -0.4 | -0.8 | nt | 6.2
CO[C@H]1CN(C)C(=O)c2cc(NC(=O)CC(F)(F)F)ccc2OC[C@@H](C)N(C(=O)C2CCCCC2)C[C@@H]1C | -0.6 | -3.1 | -2.6 | -4.3 | nt | -0.8
CCNC(=O)C[C@H]1CC[C@@H]2[C@@H](COc3ccc(NC(=O)Nc4cccc(OC)c4)cc3C(=O)N2C)O1 | 0.0 | -1.8 | -0.6 | 4.7 | -4.8 | 7.3
CCc1c(C(=O)NC2CCCCC2)[nH]c(C)c1C(C)=O | nt | 93.4* | nt | 4.9 | 1.6 | nt
Fc1ccc(-c2nc3ccncc3[nH]2)cc1 | nt | 6.8 | nt | -15.2 | -1.3 | nt
C[C@@H]1CN([C@H](C)CO)C(=O)Cc2cc(NS(=O)(=O)c3cccs3)ccc2O[C@H]1CN(C)S(=O)(=O)c1ccc(F)cc1 | 0.0 | 2.8 | 0.5 | -10.9 | -0.6 | 24.3*
Cc1[nH]c2ccccc2c1C(=O)CSC(=S)N1CCN(C)CC1 | 0.1 | 10.7 | -1.6 | 0.8 | -11.1 | 55.3*
CC(=O)NC[C@@H]1[C@@H](c2ccc(C3=CCCC3)cc2)[C@H](CO)N1C(=O)NC(C)C | 0.1 | -5.5 | -0.4 | -13.1 | 14.9 | -9.3
COc1cccc(-c2cnc3c(c2)C(=O)N([C@H](C)CO)C[C@H](C)[C@@H](CN(C)C(C)=O)O3)c1 | -0.9 | -7.7 | 1.6 | -0.3 | 0.3 | 32.0*
COC(=O)Cc1c(O)ccn(Cc2ccc(OC)c(OC)c2)c1=O | 0.3 | nt | 1.4 | -3.6 | -0.1 | -2.8
CC12CC3CC(C)(C1)CC(C(=O)NC(=S)N1CCCCC1)(C3)C2 | nt | nt | -1.0 | nt | 111.4* | 3.1
CCCN1C[C@@H](C)[C@@H](OC)CN(C)C(=O)c2cc(NC(=O)CC(F)(F)F)ccc2OC[C@@H]1C | 0.2 | 5.0 | -0.4 | -11.2 | nt | 55.8*
Cc1ccc(-c2ccc3c(c2)O[C@H](CN(C)C(=O)Nc2ccc(C(F)(F)F)cc2)[C@H](C)CN([C@@H](C)CO)S3(=O)=O)cc1 | -0.5 | 10.3 | 8.6* | 14.8 | -2.0 | -2.6
COc1ccc(S(=O)(=O)N(C)C[C@H]2Oc3ccc(NC(=O)CCCCCC(=O)Nc4ccccc4N)cc3C(=O)N([C@H](C)CO)C[C@@H]2C)cc1 | 0.3 | -8.4 | -0.2 | -18.4 | nt | -1.7
C[C@@H]1CN([C@@H](C)CO)S(=O)(=O)c2ccc(C#Cc3ccc(F)cc3)cc2O[C@@H]1CN(C)C(=O)NC1CCCCC1 | -0.5 | 20.9 | 5.9 | 11.7 | -10.5 | 8.4
SMILES | XiGFP reactiv | PGC1a acetyl inh | F508del corr | FN deposition inh | Cneo AK release | DENV2 CPE
CCc1ccc([C@@H]2CC=C(C(=O)O)[C@H](c3ccc(C(C)(C)C)cc3)N2S(=O)(=O)c2ccc(C)cc2)cc1 | 0.3 | -3.8 | -6.2 | nt | -5.8 | 48.3*
C[C@H](CO)N1C[C@H](C)[C@@H](CN(C)Cc2cccnc2)Oc2cc(-c3ccccc3F)ccc2S1(=O)=O | -1.4 | -17.1 | -1.2 | 4.1 | -2.2 | 46.1*
O=C(CN1C(=O)NC2(CCCC2)C1=O)Nc1nc(-c2ccc(F)cc2)cs1 | nt | -5.3 | nt | 4.3 | 3.7 | nt
C=C[C@@H](OC)[C@H](OC(=O)Nc1ccc(SC)cc1)c1ccc(OCCO)cc1 | nt | 7.4 | 2.0 | nt | -5.8 | 20.8*
COc1ccc(CNC(=O)c2c(C)oc3c2C(=O)c2ccccc2C3=O)cc1 | 0.8 | 17.2 | 11.8* | 6.5 | -2.5 | 5.3
COc1cccc(C(=O)C(C#N)=C(SC)SC)c1 | 0.0 | 9.8 | -1.1 | 1.8 | -4.5 | 33.9*
Cc1noc(C)c1NC(=O)Nc1ccc2c(c1)C(=O)N([C@H](C)CO)C[C@H](C)[C@H](CN(C)Cc1ccc(C(=O)Nc3ccccc3N)cc1)O2 | 0.1 | 1.5 | -0.4 | nt | -1.3 | 22.2*
O=c1cc(-c2ccc(O)c(-c3c(O)cc(O)c4c(=O)cc(-c5ccc(O)cc5)oc34)c2)oc2cc(O)cc(O)c12 | 0.1 | nt | 3.3 | -6.1 | -0.2 | nt
COc1ccccc1CNC(=O)C(=O)Nc1ccc(C(=O)N2CCC(C)CC2)cc1 | 0.3 | 2.6 | -2.8 | -2.6 | 0.8 | 64.6*
Cc1ccc(-c2csc(N(CCCN(C)C)C(=O)c3ccco3)n2)cc1 | 0.1 | -4.7 | 0.0 | 6.1 | nt | nt
Nc1nc(Cl)nc2c1ncn2C1CC(O)C(CO)O1 (configuration not stated) | 0.3 | -24.8 | 14.1* | -7.1 | 2.8 | 7.5
